One series addresses T1, Integrin alpha-4/beta-7 (Homo sapiens, UniProt P13612+P26010).
T1 sequence (P13612 whole entry): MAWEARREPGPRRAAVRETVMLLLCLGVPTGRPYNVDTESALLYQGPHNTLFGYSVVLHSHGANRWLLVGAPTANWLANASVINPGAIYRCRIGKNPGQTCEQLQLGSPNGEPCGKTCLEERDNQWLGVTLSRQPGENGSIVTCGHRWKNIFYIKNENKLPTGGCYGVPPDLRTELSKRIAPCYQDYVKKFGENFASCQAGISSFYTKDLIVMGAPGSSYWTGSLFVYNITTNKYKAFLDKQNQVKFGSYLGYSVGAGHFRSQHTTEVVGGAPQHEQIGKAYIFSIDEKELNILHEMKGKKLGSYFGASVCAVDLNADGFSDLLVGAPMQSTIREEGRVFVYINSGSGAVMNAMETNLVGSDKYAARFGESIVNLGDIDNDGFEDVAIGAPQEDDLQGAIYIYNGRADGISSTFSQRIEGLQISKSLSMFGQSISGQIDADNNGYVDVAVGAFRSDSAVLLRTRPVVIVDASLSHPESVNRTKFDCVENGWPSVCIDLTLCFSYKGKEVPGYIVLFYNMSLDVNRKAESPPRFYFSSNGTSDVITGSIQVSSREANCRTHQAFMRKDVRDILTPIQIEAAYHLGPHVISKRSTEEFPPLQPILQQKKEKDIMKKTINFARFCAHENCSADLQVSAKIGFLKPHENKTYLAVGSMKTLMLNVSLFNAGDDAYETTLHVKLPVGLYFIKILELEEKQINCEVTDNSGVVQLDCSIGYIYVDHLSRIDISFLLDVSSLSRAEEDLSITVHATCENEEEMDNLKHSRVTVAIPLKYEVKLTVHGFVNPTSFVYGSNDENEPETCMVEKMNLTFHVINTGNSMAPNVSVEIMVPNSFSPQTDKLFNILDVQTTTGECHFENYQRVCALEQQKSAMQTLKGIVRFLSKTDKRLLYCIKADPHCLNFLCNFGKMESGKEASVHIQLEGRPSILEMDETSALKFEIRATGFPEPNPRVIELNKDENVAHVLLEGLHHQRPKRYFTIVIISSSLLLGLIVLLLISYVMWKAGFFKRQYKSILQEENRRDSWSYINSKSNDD
T1 sequence (P26010 whole entry): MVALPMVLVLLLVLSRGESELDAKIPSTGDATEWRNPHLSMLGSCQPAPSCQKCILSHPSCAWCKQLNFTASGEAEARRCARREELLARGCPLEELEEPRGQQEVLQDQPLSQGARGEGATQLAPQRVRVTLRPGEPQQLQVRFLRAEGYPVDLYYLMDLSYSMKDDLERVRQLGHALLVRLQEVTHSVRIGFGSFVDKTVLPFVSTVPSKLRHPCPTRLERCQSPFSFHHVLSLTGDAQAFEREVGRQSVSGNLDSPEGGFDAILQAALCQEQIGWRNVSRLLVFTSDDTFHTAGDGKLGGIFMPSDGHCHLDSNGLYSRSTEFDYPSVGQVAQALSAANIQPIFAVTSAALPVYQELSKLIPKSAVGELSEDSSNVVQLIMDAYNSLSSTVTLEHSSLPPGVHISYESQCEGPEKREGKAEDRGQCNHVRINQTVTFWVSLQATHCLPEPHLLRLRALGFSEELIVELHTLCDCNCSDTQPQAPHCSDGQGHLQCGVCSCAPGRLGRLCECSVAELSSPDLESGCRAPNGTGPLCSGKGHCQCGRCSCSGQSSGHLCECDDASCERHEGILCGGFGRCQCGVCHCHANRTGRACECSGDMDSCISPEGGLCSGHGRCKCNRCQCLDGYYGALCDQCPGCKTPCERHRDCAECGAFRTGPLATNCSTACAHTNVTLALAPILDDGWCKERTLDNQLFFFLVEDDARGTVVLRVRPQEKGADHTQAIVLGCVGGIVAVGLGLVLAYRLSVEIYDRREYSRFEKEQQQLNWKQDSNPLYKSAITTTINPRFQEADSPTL
Briefly: Inhibition of [125I]MAdCAM-Ig binding to human integrin alpha4-beta7 of RPMI-8866 cells. In kind it is cell-based.

Another series addresses Integrin alpha-4/beta-1 (Homo sapiens, UniProt P05556+P13612). The series can be described thus: Inhibition of [125I]VCAM-Ig binding to human integrin alpha4-beta1 (VLA-4) of Jurkat cells. Format: cell-based. The procedure, abridged: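 Filtered, washed, and bound radiolabel counted by scintillation. DMSO wells set 0% inhibition; cell-free wells set 100%. IC50 from ten-point titration by four-parameter fit, run in duplicate.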

Series [1] can be described thus: Plasma half-life was determined in Sprague-Dawley rats after 0-8 hr of administration. In kind it is ADME, organism-based. Conditions: rat. The procedure, abridged: (§1)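 Sprague–Dawley rats given 1 mg/kg iv and 2 mg/kg po. Plasma half-life taken over 0–8 h.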
Series [2] is described as follows: Oral bioavailability in rat (Sprague-Dawley) (dose 1 mg/kg i.v.). Format: ADME, organism-based. The note with it: in vivo, 2 mg/kg. An outline of the steps: as §1
A short description of series [3]: Plasma clearance rate in Sprague-Dawley rats. Format: ADME, organism-based. The note with it: rat, read-out: Clp. An outline of the steps:
as §1

Sequence of Integrin alpha-4/beta-1 (P05556 whole entry, one chain of several): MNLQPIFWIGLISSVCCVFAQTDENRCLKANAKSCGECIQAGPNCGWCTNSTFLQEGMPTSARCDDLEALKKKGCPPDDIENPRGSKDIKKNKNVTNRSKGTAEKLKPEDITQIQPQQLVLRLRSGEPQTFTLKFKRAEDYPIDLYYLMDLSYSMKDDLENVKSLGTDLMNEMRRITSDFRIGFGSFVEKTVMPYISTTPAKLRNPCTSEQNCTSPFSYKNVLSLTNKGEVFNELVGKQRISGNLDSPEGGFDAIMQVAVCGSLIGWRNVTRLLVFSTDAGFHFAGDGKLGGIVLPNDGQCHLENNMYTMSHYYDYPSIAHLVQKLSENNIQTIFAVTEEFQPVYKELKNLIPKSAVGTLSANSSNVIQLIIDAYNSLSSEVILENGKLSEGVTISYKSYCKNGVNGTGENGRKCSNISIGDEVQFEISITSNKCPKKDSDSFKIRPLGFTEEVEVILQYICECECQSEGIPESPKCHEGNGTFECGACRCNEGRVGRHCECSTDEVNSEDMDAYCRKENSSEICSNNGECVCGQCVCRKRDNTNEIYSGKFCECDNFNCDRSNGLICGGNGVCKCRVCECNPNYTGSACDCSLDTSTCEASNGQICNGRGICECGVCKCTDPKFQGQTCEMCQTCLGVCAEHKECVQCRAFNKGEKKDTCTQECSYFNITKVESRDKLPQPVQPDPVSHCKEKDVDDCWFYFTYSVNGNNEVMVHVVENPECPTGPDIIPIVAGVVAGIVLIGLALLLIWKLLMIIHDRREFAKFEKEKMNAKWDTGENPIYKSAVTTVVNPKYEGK

Turning to `COc1cccc(OC)c1-c1ccc(C[C@H](NC(=O)[C@@H]2CCCN2c2cc([N+](=O)[O-])cc([N+](=O)[O-])n2)C(=O)O)cc1`, the IC50 (as a rule, the point on the concentration scale where inhibition reaches its midpoint) on Integrin alpha-4/beta-7 is 17 nM; on Integrin alpha-4/beta-1, 0.38 nM.

Turning to `COc1cccc(OC)c1-c1ccc(CC(NC(=O)C2CCCN2S(=O)(=O)c2ccccc2)C(=O)O)cc1` (stereo unspecified), in series [1], the half-life (usually the time in which the quantity being followed falls by half) was 36 min. Also, the results for the IC50 at Integrin alpha-4/beta-7 and on Integrin alpha-4/beta-1 were 2.5 nM and 0.05 nM, respectively. Besides, in series [2], the bioavailability (in general, dose-corrected exposure relative to a reference, in per cent) came out at 2%. The clearance in series [3] was found to be 127 mL/min/kg.

On to `COc1cccc(OC)c1-c1ccc(C[C@H](NC(=O)[C@@H]2CCCN2c2ccccc2C#N)C(=O)O)cc1`, for which the half-life in series [1] was 18 min. Further, the IC50 at Integrin alpha-4/beta-7 worked out at 3.5 nM; on Integrin alpha-4/beta-1, 0.37 nM. The molecule also had a bioavailability in series [2] of less than 1%. Besides, the clearance in series [3] was found to be 69 mL/min/kg.

In turn, `COc1cccc(OC)c1-c1ccc(C[C@H](NC(=O)[C@@H]2CCCN2c2ccc([N+](=O)[O-])cc2)C(=O)O)cc1` gave a half-life in series [1] of 84 min. Moreover, the results for the IC50 at Integrin alpha-4/beta-7 and on Integrin alpha-4/beta-1 were 17.1 nM and 1.1 nM, respectively. The bioavailability in series [2] was less than 1%. The clearance in series [3] is greater than 100 mL/min/kg.

Turning to `COc1cccc(OC)c1-c1ccc(C[C@H](NC(=O)[C@@H]2CCCN2c2cncc3ccccc23)C(=O)O)cc1`, the results for the IC50 on Integrin alpha-4/beta-7 and on Integrin alpha-4/beta-1 were 45 nM and 1.1 nM, respectively.

The molecule `COc1cccc(N2CCC[C@H]2C(=O)N[C@@H](Cc2ccc(-c3c(OC)cccc3OC)cc2)C(=O)O)c1` gave a half-life in series [1] of 42 min. Besides, the IC50 is 5.8 nM on Integrin alpha-4/beta-7 and 0.41 nM at Integrin alpha-4/beta-1. For the same molecule, the bioavailability in series [2] is 3%. Moreover, in series [3], the clearance turned out to be 64 mL/min/kg.

With `COc1cccc(OC)c1-c1ccc(C[C@H](NC(=O)[C@@H]2CCCN2c2cccnc2)C(=O)O)cc1`, the half-life in series [1] is 12 min. For the same molecule, the results for the IC50 at Integrin alpha-4/beta-7 and on Integrin alpha-4/beta-1 were 5.5 nM and 0.34 nM, respectively. The molecule also gave a bioavailability in series [2] of less than 1%. In series [3], the clearance was found to be 43 mL/min/kg.

Regarding `COc1cccc(OC)c1-c1ccc(C[C@H](NC(=O)[C@@H]2CCCN2c2cnccn2)C(=O)O)cc1`, the IC50 at Integrin alpha-4/beta-7 came out at 8.9 nM; at Integrin alpha-4/beta-1 it was 0.17 nM.

In the case of `COc1cccc(OC)c1-c1ccc(C[C@H](NC(=O)[C@@H]2CCCN2c2ccccn2)C(=O)O)cc1`, the half-life in series [1] was 18 min. Besides, the results for the IC50 on Integrin alpha-4/beta-7 and on Integrin alpha-4/beta-1 were 18 nM and 1.9 nM, respectively. For the same molecule, the bioavailability in series [2] is 2%. Moreover, in series [3], the clearance came out at 29 mL/min/kg.

Take `COc1cccc(OC)c1-c1ccc(C[C@H](NC(=O)[C@@H]2CCCN2c2cncnc2)C(=O)O)cc1`: the IC50 stood at 18.8 nM on Integrin alpha-4/beta-7 and 0.73 nM at Integrin alpha-4/beta-1.

As to `COc1cccc(OC)c1-c1ccc(CC(NC(=O)C2(c3ccccc3)CCCC2)C(=O)O)cc1` (stereo unspecified), the figures for the IC50 at Integrin alpha-4/beta-7 and at Integrin alpha-4/beta-1 were 110 nM and 3.2 nM, respectively. The bioavailability in series [2] came out at 55%. In series [3], the clearance stood at 22 mL/min/kg.

In the case of `COc1cccc(OC)c1-c1ccc(CC(NC(=O)C2(S(=O)(=O)c3ccccc3)CCCC2)C(=O)O)cc1` (stereo unspecified), the IC50 at Integrin alpha-4/beta-7 is 5 nM; at Integrin alpha-4/beta-1 it was 0.11 nM. Moreover, the bioavailability in series [2] was 22%. The clearance in series [3] came to 122 mL/min/kg.

`COc1cccc(OC)c1-c1ccc(C[C@H](NC(=O)[C@@H]2CCCN2c2ccccc2)C(=O)O)cc1` had a half-life in series [1] of 36 min. Moreover, the IC50 on Integrin alpha-4/beta-7 is 21 nM; at Integrin alpha-4/beta-1, 0.61 nM. Moreover, the bioavailability in series [2] was found to be 14%. The clearance in series [3] amounted to 78 mL/min/kg.

For the origin of these results see ChEMBL document CHEMBL1134871, “N-aryl-prolyl-dipeptides as potent antagonists of VLA-4” (Bioorg Med Chem Lett, 2002).
